# Active and inactive are the calls of the source.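 How the source made its calls, unless noted: active means Her2 level under about 52% in both replicate screens, with viability over 70% of control (limit read from the data); inconclusive means Her2 under the limit in one screen only, or viability under 70%; inactive means Her2 level above the set limit.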
# Assays:
# [1] = Her2 expression decrease, cell viability multiplex – SKBR3 breast tumor cells, AlphaScreen, ATP viability, primary screen (AID 461); conditions: SKBR3 Her2 protein level, 18-24 h, measured here: SKBR3 viability, ATP luminescence, at 10 µM;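 on Her2 level: lower value means less Her2 protein in the cells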;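 on viability: percent of carrier control wells set as 100% viability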
# [2] = biological target: Receptor tyrosine-protein kinase erbB-2 (Homo sapiens) (UniProt P04626); assay: as above; conditions: 18-24 h, at 10 µM, stronger effect = lower value
# Sequence of Receptor tyrosine-protein kinase erbB-2 (Homo sapiens) (P04626 whole entry, looked up): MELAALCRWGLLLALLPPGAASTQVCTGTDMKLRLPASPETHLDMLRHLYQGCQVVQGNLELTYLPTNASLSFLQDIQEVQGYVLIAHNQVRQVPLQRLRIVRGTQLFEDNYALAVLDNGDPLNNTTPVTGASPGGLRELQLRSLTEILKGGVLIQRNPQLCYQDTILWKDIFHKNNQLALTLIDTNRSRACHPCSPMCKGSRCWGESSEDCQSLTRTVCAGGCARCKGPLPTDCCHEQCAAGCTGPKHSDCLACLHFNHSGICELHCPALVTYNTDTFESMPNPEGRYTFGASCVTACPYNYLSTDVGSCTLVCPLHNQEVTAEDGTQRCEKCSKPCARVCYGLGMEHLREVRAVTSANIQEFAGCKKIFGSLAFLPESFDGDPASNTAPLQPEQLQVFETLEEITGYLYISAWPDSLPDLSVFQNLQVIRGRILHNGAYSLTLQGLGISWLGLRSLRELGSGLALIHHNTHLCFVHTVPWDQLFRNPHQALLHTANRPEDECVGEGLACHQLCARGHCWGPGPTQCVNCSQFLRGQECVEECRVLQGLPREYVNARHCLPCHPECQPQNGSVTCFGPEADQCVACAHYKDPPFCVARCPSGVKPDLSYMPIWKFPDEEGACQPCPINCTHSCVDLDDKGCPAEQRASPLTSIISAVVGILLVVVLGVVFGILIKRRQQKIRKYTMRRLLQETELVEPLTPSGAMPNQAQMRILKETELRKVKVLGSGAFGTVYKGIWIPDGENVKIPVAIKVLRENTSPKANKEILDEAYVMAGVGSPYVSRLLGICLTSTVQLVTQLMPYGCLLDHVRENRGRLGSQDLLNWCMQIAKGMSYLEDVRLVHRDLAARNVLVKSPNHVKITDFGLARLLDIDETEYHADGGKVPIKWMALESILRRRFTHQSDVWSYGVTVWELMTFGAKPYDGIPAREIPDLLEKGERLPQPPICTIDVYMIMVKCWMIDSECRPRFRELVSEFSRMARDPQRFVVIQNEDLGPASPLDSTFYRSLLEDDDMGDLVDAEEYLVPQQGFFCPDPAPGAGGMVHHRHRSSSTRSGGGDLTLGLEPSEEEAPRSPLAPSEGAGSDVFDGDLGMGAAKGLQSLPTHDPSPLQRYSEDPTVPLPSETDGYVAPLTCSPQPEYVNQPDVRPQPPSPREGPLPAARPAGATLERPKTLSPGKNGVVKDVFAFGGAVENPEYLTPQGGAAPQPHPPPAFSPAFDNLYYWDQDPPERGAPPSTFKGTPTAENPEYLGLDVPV
# [3] = reduced viability of SK-BR-3 breast cancer cells – cell-based, 24 h, human, pilot screen (AID 572;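 active means viability at or below 10% of carrier control in both of two separate runs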;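 further: compound exposure lasted between 18 and 24 h rather than exactly 24 h; 100% = carrier-treated control wells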); conditions: SK-BR-3 viability, CellTiter-Glo luminescence, at 10 µM, stronger effect = lower value
# [4] = HUVEC growth inhibition – cell-based, human, primary screen (AID 575;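 active means viability at or below 30% in both replicate assays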;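 further: 100% = median of untreated cell wells with 0.1% DMSO on each plate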); conditions: HUVEC proliferation, CellTiter-Glo luminescence, 72 h; at 10 µM; stronger effect = lower value
# In short: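 material = primary HUVEC, no more than 12 passages | input = 1250 cells per well | controls = vehicle and MePR control wells | measured by = CTG luminescence | times = 72 h compound incubation | format = collagen-coated 384-well format | read-out = % viability vs DMSO wells | doses = single 10 µM dose, 0.1% DMSO, from 5x medium stock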
# [5] = H69AR cell proliferation blockers – human, duplicate replicates, primary screen (AID 580;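 active means viability at or under a set limit in both replicates, limit being median viability minus 3 SD, cut at about 48% in these data, passing the limit was not always enough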;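 further: 100% = mean luminescence of untreated wells and 0% = no signal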); conditions: H69AR lung tumor cells viability, ATP luminescence, 72 h; at 10 µM; stronger effect = lower value
# [6] = MRP1 drug-resistance reversers in H69AR cells – cell-based, doxorubicin co-treatment, pilot screen (AID 601;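 active means viability loss from added drug above about 55%, and viability with drug at most 40%, in both replicates, limit read from the data, passing the limit was not always enough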); conditions: CellTiter-Glo, 72 h, at 10 µM; for differential viability (reversal): stronger effect = higher value
# [7] = yeast transport mutant growth inhibition pilot in 384-well plates, post-Golgi transport modulator project (AID 636; in the data active means inhibition above about 31%); conditions: absorbance 615 nm, about 18 h, stronger effect = higher value
# [8] = growth suppression of yeast trafficking mutant, preliminary HTS, modulators of trafficking downstream of Golgi apparatus project, 1536-format plate, OD 615 nm (AID 637; in the data active means inhibition above about 30%); conditions: yeast transport mutant growth, absorbance 615 nm, 18 h; stronger effect = higher value
# [9] = H69AR cells + 2 uM doxorubicin, measured here: viability with 2 uM doxorubicin, stronger effect = lower value
# [10] = H69AR cells, compound alone cytotoxicity
Structure (SMILES),viability [1] [%],Her2 level [2],viability [3],viability [4],viability [5],differential viability (reversal) ([6]; H69AR cells + 2 uM doxorubicin),"viability [6, 9] [%]","viability [6, 10] [%]",inhibition [7],inhibition [8]
O=C(Cn1cnc2c(nnn2Cc2ccccc2)c1=O)c1ccc(Cl)cc1,93.5,110% (inactive),93.5% (inactive),84.5% (inactive),97.1% (inactive),8.5% (inactive),88.6,97.1,-3.46% (inactive),-0.17% (inactive)
Cn1c(=O)c2c(nc(NCCCO)n2C/C=C/c2ccccc2)n(C)c1=O,73.5,70.5% (inactive),73.5% (inactive),85.7% (inactive),83.2% (inactive),-14.8% (inactive),98,83.2,-4.08% (inactive),-0.17% (inactive)
CC(C)Nc1ncnc2c1cnn2-c1ccccc1,95.5,104% (inactive),95.5% (inactive),88.3% (inactive),94.7% (inactive),4.19% (inactive),90.5,94.7,0% (inactive),-8.33% (inactive)
O=C(Nc1ccc(N2CCCCC2)cc1)c1ccc(F)cc1,84,106% (inactive),84% (inactive),80% (inactive),83.1% (inactive),4.35% (inactive),78.8,83.1,1.79% (inactive),-0.5% (inactive)
C/C(N)=C(/C#N)C(=O)COC(=O)CCSc1ccccc1,97.5,89% (inactive),97.5% (inactive),84.4% (inactive),101% (inactive),-0.045% (inactive),101,101,-0.13% (inactive),4.59% (inactive)
OCc1cn(-c2ccccc2)nc1-c1ccc2c(c1)OCCO2,93,102% (inactive),93% (inactive),70.5% (inactive),83.9% (inactive),-4.38% (inactive),88.3,83.9,-7.95% (inactive),-4.44% (inactive)
COc1ccc(C2C(C(=O)NCCN3CCOCC3)c3ccccc3C(=O)N2C2CCCCC2)cc1 (stereo not given),88.5,71% (inactive),88.5% (inactive),64.3% (inactive),81.3% (inactive),2.12% (inactive),79.2,81.3,-3.33% (inactive),0% (inactive)
COc1ccccc1NC(=O)C1CC(=O)N(c2ccc(F)cc2)C1 (stereo not given),99,144% (inactive),99% (inactive),109% (inactive),97.3% (inactive),8.91% (inactive),88.4,97.3,0.53% (inactive),19.2% (inactive)
CCOC(=O)c1[nH]nc(N)c1NC(=O)c1ccc(Cl)cc1Cl,79.5,120% (inactive),79.5% (inactive),89.9% (inactive),87.8% (inactive),3.99% (inactive),83.8,87.8,3.6% (inactive),8.89% (inactive)
Cc1oc2c(CN3CCOCC3)c(O)ccc2c(=O)c1-c1ccc(Br)cc1,85,114% (inactive),85% (inactive),91.8% (inactive),90.4% (inactive),4.38% (inactive),86,90.4,-0.91% (inactive),-2.67% (inactive)
CC(=O)Nc1ccc(Cl)cc1C(=O)O,96.5,97.5% (inactive),96.5% (inactive),85.8% (inactive),106% (inactive),10.4% (inactive),95.3,106,-5.87% (inactive),-1.29% (inactive)
CC(NO)C(C)(C)NO (stereo not given),92,101% (inactive),92% (inactive),92.3% (inactive),100% (inactive),11.2% (inactive),89.2,100,-2.67% (inactive),12.1% (inactive)
Cc1cccc(OCCCC(=O)O)c1,101,102% (inactive),101% (inactive),93.5% (inactive),89.4% (inactive),-4.09% (inactive),93.5,89.4,-4.73% (inactive),-6.83% (inactive)
Nc1nc2sc3c(c2c(=O)s1)CCCC3,112,108% (inactive),112% (inactive),60.3% (inactive),74.7% (inactive),-3.39% (inactive),78.1,74.7,-2.24% (inactive),1.31% (inactive)
CN(C)C(=O)CSc1nnc([C@H](Cc2c[nH]c3ccccc23)NC(=O)OC(C)(C)C)o1,104,96.5% (inactive),104% (inactive),94.9% (inactive),94.6% (inactive),0.01% (inactive),94.6,94.6,-3.68% (inactive),5.57% (inactive)
Cc1nc2sc(C(c3cccc(F)c3)N3CCOCC3)c(O)n2n1 (stereo not given),117,93.5% (inactive),117% (inactive),90.8% (inactive),94.7% (inactive),7.72% (inactive),87,94.7,-4.79% (inactive),-3.65% (inactive)

Structure (SMILES),viability [1] [%],Her2 level [2],viability [3],viability [4],viability [5],differential viability (reversal) ([6]; H69AR cells + 2 uM doxorubicin),"viability [6, 9] [%]","viability [6, 10] [%]",inhibition [7],inhibition [8]
COc1ccc(-c2cc(C(=O)NCc3ccc(Cl)cc3)no2)cc1OC,92.5,88.5% (inactive),92.5% (inactive),83% (inactive),100% (inactive),0.66% (inactive),99.5,100,-6.35% (inactive),-0.33% (inactive)
CC1(C)CC(=O)C(C(=O)CCCCC(=O)C2C(=O)CC(C)(C)CC2=O)C(=O)C1,99.5,158% (inactive),99.5% (inactive),98.4% (inactive),95.1% (inactive),6.97% (inactive),88.2,95.1,0.53% (inactive),-0.5% (inactive)
CCc1ccccc1OCCCCCNCCO,85.5,91% (inactive),85.5% (inactive),93.3% (inactive),81.8% (inactive),-5.63% (inactive),87.4,81.8,-2.05% (inactive),-1.5% (inactive)
O=C(CSc1nnc(Cc2cc(=O)[nH]c(=O)[nH]2)n1-c1ccccc1)NCC1CCCO1 (stereo not given),99,84.5% (inactive),99% (inactive),96.1% (inactive),98.4% (inactive),3.05% (inactive),95.4,98.4,-6.8% (inactive),-1.11% (inactive)
CCOC(=O)c1c(C)c(C(=O)NCC2CCCO2)c(C)n1C (stereo not given),100,82.5% (inactive),100% (inactive),83.5% (inactive),92.2% (inactive),11.9% (inactive),80.3,92.2,-1.71% (inactive),1.59% (inactive)
CCCCN(CCCC)C(=O)CN(C)S(=O)(=O)c1ccc2c(c1)n(C)c(=O)c(=O)n2C,99.5,86% (inactive),99.5% (inactive),113% (inactive),96.1% (inactive),3.39% (inactive),92.7,96.1,-2.24% (inactive),2.38% (inactive)
Cc1oc(-c2ccccc2F)nc1CS(=O)(=O)CC(=O)NCCCN1CCc2ccccc2C1,81.5,81.5% (inactive),81.5% (inactive),56.5% (inactive),79.9% (inactive),-9.14% (inactive),89.1,79.9,-1.6% (inactive),-1.97% (inactive)
CCc1cc2ccc(C)cc2nc1SCC(=O)N1CCN(C(=O)c2ccco2)CC1,112,82% (inactive),112% (inactive),70.1% (inactive),64.5% (inactive),-5.54% (inactive),70,64.5,-3.82% (inactive),-0.18% (inactive)
Cc1nc2ccccc2c2c1C(=O)N(CCC1=CCCCC1)C2=O,83.5,87% (inactive),83.5% (inactive),103% (inactive),88.4% (inactive),-1.33% (inactive),89.7,88.4,-3.42% (inactive),-1.17% (inactive)
CCc1nnc(NC(=O)c2cc3ccccc3oc2=O)s1,104,95.5% (inactive),104% (inactive),118% (inactive),89.7% (inactive),-4.11% (inactive),93.8,89.7,-5.71% (inactive),-3.65% (inactive)
COc1cccc(Oc2cn[nH]c2-c2ccc(O)cc2O)c1,104,122% (inactive),104% (inactive),65.9% (inactive),89.5% (inactive),-8.96% (inactive),98.4,89.5,0.26% (inactive),-5% (inactive)
Cc1ccc(S(=O)(=O)N(CC(=O)N2CCOCC2)CC(=O)N2CCOCC2)cc1,104,87% (inactive),104% (inactive),110% (inactive),107% (inactive),5.66% (inactive),101,107,-4.87% (inactive),3.17% (inactive)
CCCCCc1c(C)nc(N2CCc3ccccc32)[nH]c1=O,92.5,90% (inactive),92.5% (inactive),57.4% (inactive),94.6% (inactive),-0.605% (inactive),95.2,94.6,-0.68% (inactive),3.17% (inactive)
CCOC(=O)c1c(C)oc2ccc(OCC(N)=O)cc12,120,95% (inactive),120% (inactive),72.3% (inactive),97.1% (inactive),1.68% (inactive),95.4,97.1,-0.79% (inactive),-5.4% (inactive)
O=C(c1c(F)cccc1F)N(Cc1ccccn1)C1CCCC1,78,108% (inactive),78% (inactive),106% (inactive),93.6% (inactive),4.68% (inactive),88.9,93.6,3.6% (inactive),26.3% (inactive)
C/C(N)=C(/C#N)C(=O)COC(=O)COc1ccc(Cl)cc1,93,100% (inactive),93% (inactive),98% (inactive),91.9% (inactive),-5.87% (inactive),97.7,91.9,-7.07% (inactive),-5.08% (inactive)

# — PubChem BioAssay
